ChEMBL document CHEMBL1148978, “Lignan derivatives and a norditerpene from the seeds of Vitex negundo” (J Nat Prod, 2004)
The source made the active and inactive calls. No cut-off for these calls is given here.

Assays:
[1] = Antioxidant activity assessed as inhibition of lipid peroxidation at 0.5 mM after 5 days by ferric-thiocyanate method; assay type: functional
How it was run: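 Linoleic acid peroxidation: 2.51% linoleic acid in EtOH mixed with 0.05 M phosphate buffer pH 7.0, EtOH and water. Sample added from 10 mM EtOH stock, 0.5 mM final. Capped vial kept in dark at 40 °C for 5 days. Aliquot diluted in 75% EtOH, ammonium thiocyanate and ferrous chloride in HCl added, A500 read after 3 min. Blank lacks compound.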

[2] = tested on: Radical scavenging activity; experiment: Antioxidant activity assessed as DPPH radical scavenging activity at 0.02 mM; assay type: functional
How it was run: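 Sample in EtOH (0.02 mM final) added to 0.1 M acetate buffer pH 5.5 plus 0.5 mM DPPH in EtOH. Mixture stood 30 min at room temperature. Modified from a published DPPH method.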

SMILES | Activity [1] | Activity [2]
COc1cc(-c2cc(C=O)cc3cc(OC)c(O)cc23)ccc1O | Active | Active
COc1cc([C@H]2c3c(ccc(O)c3OC)C=C(C=O)[C@@H]2CO)ccc1O | Active | Active
COc1cc(-c2c3c(cc4cc(OC)c(O)cc24)C(=O)NC3)ccc1O | Active | Active
COc1cc(-c2c(O)c(C=O)cc3cc(OC)c(O)cc23)ccc1O | Active | Active
COc1cc([C@H]2c3cc(O)c(OC)cc3C=C(C=O)[C@@H]2CO)ccc1O | Active | Active
COc1cc(-c2c3c(cc4cc(OC)c(O)cc24)C(=O)OC3)ccc1O | Active | Active
